Results pooled from the literature.
Protocols differ between the studies behind these lines.
PKMYT1: Membrane-associated tyrosine- and threonine-specific cdc2-inhibitory kinase (PKMYT1, Homo sapiens, UniProt Q99640)
BRD9: Bromodomain-containing protein 9 (BRD9, Homo sapiens, UniProt Q9H8M2)
PIP4K2A: Phosphatidylinositol 5-phosphate 4-kinase type-2 alpha (PIP4K2A, Homo sapiens, UniProt P48426)

| SMILES | target | assay | conditions | measurement | result |
| --- | --- | --- | --- | --- | --- |
| CCCCC(=O)Nc1ccc(-c2ccc3ncn(CCC)c(=O)c3c2)cn1 | PKMYT1 | binding, competition with immobilised ligand | 0.5 µM | remaining binding | 86% |
| CC(=O)c1cc(-c2cccc(C(F)(F)F)c2)c2ccccn12 | BRD9 | thermal stability, DSF | 200 µM | ΔTm | 3 °C |
| Cc1cc(O)c(-c2ccc([C@@H](C)CN(C)C)cc2)c2c1[nH]c(=O)c1sccc12 | PIP4K2A | enzyme activity, inhibitor | 0.1 µM | inhibition | -0.0609% |
| COc1cc(-c2cc(C(C)=O)n3ccccc23)cc(OC)c1CN(C)C | BRD9 | thermal stability, DSF | 200 µM | ΔTm | 16.5 °C |
| CN(C)CCOC(=O)COc1ccc(Cl)cc1 | Cannabinoid receptor 2 (CNR2, Homo sapiens, UniProt P34972) | ligand displacement, radioligand | 1 µM, cell membranes | inhibition | -3.85% |
| CCN1/C(=C/C(C)=O)Sc2ccc(F)cc21 | Histamine H3 receptor (HRH3, Homo sapiens, UniProt Q9Y5N1) | ligand displacement, radioligand | 10 µM | inhibition | 0% |
| CC(=O)ON=C1C=CC(=C(C#N)c2ccccc2)C=C1 | Serine/threonine-protein kinase haspin (HASPIN, Homo sapiens, UniProt Q8TF76) | enzyme activity, inhibitor, ADP detection | 20 µM | activity vs control | 57% |
| C1=C/COCc2cc(ccc2OCCN2CCCC2)Nc2nccc(n2)-c2cccc(c2)COC/1 | Bone morphogenetic protein receptor type-1A (BMPR1A, Homo sapiens, UniProt P36894) | binding | 0.1 µM | remaining binding | 89% |
| CCC(=O)c1cc(-c2cc(OC)c(Cn3ccnc3)c(OC)c2)c2ccccn12 | BRD9 | thermal stability, DSF | 200 µM | ΔTm | 9.8 °C |
| Cc1ncc(-c2cc3cc(-c4c(C)ccc(O)c4C)cnc3[nH]2)cn1 | PKMYT1 | cell-free assay, TR-FRET | 3.333 µM | inhibition | 104% |
| NC/C(=C\F)COc1cccc(Cn2c(=S)[nH]c(=O)c3[nH]cnc32)c1 | Ileal sodium/bile acid cotransporter (SLC10A2, Homo sapiens, UniProt Q12908) | transporter uptake, inhibitor | 30 µM | inhibition | < 50% |
| C#Cc1cc(-c2cc(Nc3nc(N[C@@H](C)c4ccc(F)cn4)ncc3Cl)n[nH]2)ccc1C=O | G protein-coupled receptor kinase 6 (GRK6, Homo sapiens, UniProt P43250) | enzyme activity, inhibitor | 0.2 µM | inhibition | 18.9% |
| COc1cc(-c2cc(C(C)=O)n3ccccc23)c(OC)cc1C(C)=O | BRD9 | thermal stability, DSF | 200 µM | ΔTm | 7.5 °C |
| COc1ccc2oc(-c3ccc4nc(N)oc4c3)c/c(=N\c3ccccc3NC(=O)CCN)c2c1 | PIP4K2A | binding | 1 µM | remaining binding | 108% |
| COc1cc(-c2cc(C(C)=O)n3ccccc23)c(OC)cc1C(=O)N(C)C | BRD9 | thermal stability, DSF | 200 µM | ΔTm | 13.5 °C |
| Cc1cc(F)cc2c(CCC(=O)N[C@@H]3C(=O)NC[C@H]3O)c(-c3ccc(F)cc3)[nH]c12 | Beta-2 adrenergic receptor (ADRB2, Homo sapiens, UniProt P07550) | cell-free assay | 10 µM | inhibition | -2% |
